Experimental data reported in ChEMBL document CHEMBL1165860, “Synthesis and potential cytotoxic activity of new phenanthrylphenol-pyrrolobenzodiazepines” (2010).
Active and inactive are the calls of the source. The calls are words filed in the database; no cut-off is given here.

Assays:
NCI-H460 = assay: Growth inhibition of human NCI-H460 cells after 24 hrs by MTT assay; format: functional; settings: NCI-H460, 24 h
HOP-62 = assay: Growth inhibition of human HOP62 cells after 24 hrs by MTT assay; format: functional; settings: HOP-62, 24 h
ACHN = assay: Growth inhibition of human ACHN cells after 24 hrs by MTT assay; format: functional
Nucleic Acid = assay: Inhibition of Escherichia coli pBR322 DNA cleavage at 16 uM after 16 hrs by RED100-restriction endonuclease digestion assay; format: nucleic-acid assay
Outline: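 pBR322 DNA was preincubated with compound at final 2, 4, 8, 16 and 32 µM for 16 h at 37 °C. BamHI (10 U/µl) in BamHI buffer was then added for 2 h at 37 °C. Products were separated on agarose in 0.5× Tris–acetate EDTA at 80 V for 1 h and stained with ethidium bromide. Cut and uncut DNA served as controls.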

A498 = assay: Growth inhibition of human A498 cells after 24 hrs by MTT assay; format: functional; settings: A498, 24 h
HCT-15 = assay: Growth inhibition of human HCT15 cells after 24 hrs by MTT assay; format: functional; settings: HCT-15, 24 h
SF-539 = assay: Growth inhibition of human SF539 cells after 24 hrs by MTT assay; format: functional; settings: SF-539, 24 h
HL-60(TB) = assay: Growth inhibition of human HL-60(TB) cells after 24 hrs by MTT assay; format: functional; settings: HL-60, 24 h
SW-620 = assay: Growth inhibition of human SW620 cells after 24 hrs by MTT assay; format: functional; settings: SW-620, 24 h
U-251 = assay: Growth inhibition of human U251 cells after 24 hrs by MTT assay; format: functional; settings: U-251, 24 h
COLO 205 = assay: Growth inhibition of human COLO205 cells after 24 hrs by MTT assay; format: functional; settings: COLO 205, 24 h
MDA-MB-231 = assay: Growth inhibition of human MDA-MB-231 cells after 24 hrs by MTT assay; format: functional; settings: MDA-MB-231, 24 h
[1] = Growth inhibition of human […] cells after 24 hrs by MTT assay; format: functional
HT-29 = assay: Growth inhibition of human HT-29 cells after 24 hrs by MTT assay; format: functional; settings: HT-29, 24 h
SK-OV-3 = assay: Growth inhibition of human SKOV3 cells after 24 hrs by MTT assay; format: functional; settings: SK-OV-3, 24 h
MCF7 [2] = assay: Cell cycle arrest in human MCF7 cells assessed as accumulation at G0 phase after 24 hrs using propidium iodide staining by flow cytometry; format: functional, cell-based
Outline: (§1)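 MCF-7 cells were grown in DMEM with 10% fetal calf serum, penicillin and streptomycin, at 37 °C in 5% CO2. They were treated for 24 h at 2 and 4 µM, with DMSO-treated cells as controls. Cells were trypsinised, fixed in ice-cold 70% ethanol at 4 °C for 30 min, and RNaseA-treated at 37 °C for 30 min. Phases were read by flow cytometry.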

DU-145 = assay: Growth inhibition of human DU145 cells after 24 hrs by MTT assay; format: functional; settings: DU-145, 24 h
MCF7 [3] = assay: Cell cycle arrest in human MCF7 cells assessed as accumulation at S phase at 4 uM after 24 hrs using propidium iodide staining by flow cytometry; format: functional; outline: as §1
HOP-92 = assay: Growth inhibition of human HOP92 cells after 24 hrs by MTT assay; format: functional; settings: HOP-92, 24 h
MCF7 [4] = assay: Cell cycle arrest in human MCF7 cells assessed as accumulation at G0 phase at 4 uM after 24 hrs using propidium iodide staining by flow cytometry; format: functional; outline: as §1
Malme-3M = assay: Growth inhibition of human MALME-3M cells after 24 hrs by MTT assay; format: functional
SK-MEL-2 = assay: Growth inhibition of human SK-MEL-2 cells after 24 hrs by MTT assay; format: functional; settings: SK-MEL-2, 24 h
SK-MEL-5 = assay: Growth inhibition of human SK-MEL-5 cells after 24 hrs by MTT assay; format: functional; settings: SK-MEL-5, 24 h
MCF7 [5] = assay: Cell cycle arrest in human MCF7 cells assessed as accumulation at G1 phase at 2 uM after 24 hrs using propidium iodide staining by flow cytometry; format: functional; outline: as §1
IGROV-1 = assay: Growth inhibition of human IGROV1 cells after 24 hrs by MTT assay; format: functional; settings: IGROV-1, 24 h
MCF7 [6] = assay: Induction of apoptosis in human MCF7 cells assessed as increase of caspase 8 activation at 2 uM after 1 hr by […] method; format: functional, cell-based
Outline: (§2)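 Colorimetric caspase-8 kit on lysates of treated MCF-7 cells. The IETD-pNA substrate was incubated with cell lysate at 37 °C for 1 h, and absorbance was read at 405 nm. Untreated cells served as the control.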

CAKI-1 = assay: Growth inhibition of human Caki1 cells after 24 hrs by MTT assay; format: functional; settings: CAKI-1, 24 h
UO-31 = assay: Growth inhibition of human UO31 cells after 24 hrs by MTT assay; format: functional; settings: UO-31, 24 h
MCF7 [7] = assay: Cell cycle arrest in human MCF7 cells assessed as accumulation at S phase at 2 uM after 24 hrs using propidium iodide staining by flow cytometry; format: functional; outline: as §1
MCF7 [8] = assay: Induction of apoptosis in human MCF7 cells assessed as increase of caspase 8 activation at 4 uM after 1 hr by […] method; format: functional, cell-based; outline: as §2
HCT-116 = assay: Growth inhibition of human HCT116 cells after 24 hrs by MTT assay; format: functional; settings: HCT-116, 24 h
MDA-MB-435 = assay: Growth inhibition of human MDA-MB-435 cells after 24 hrs by MTT assay; format: functional; settings: MDA-MB-435, 24 h
NCI/ADR-RES = assay: Growth inhibition of human NCI/ADR-RES cells after 24 hrs by MTT assay; format: functional
KM12 = assay: Growth inhibition of human KM12 cells after 24 hrs by MTT assay; format: functional; settings: KM12, 24 h
K562 = assay: Growth inhibition of human K562 cells after 24 hrs by MTT assay; format: functional; settings: K562, 24 h
786-0 = assay: Growth inhibition of human 786-0 cells after 24 hrs by MTT assay; format: functional; settings: 786-0, 24 h
BT-549 = assay: Growth inhibition of human BT549 cells after 24 hrs by MTT assay; format: functional; settings: BT-549, 24 h
SF-268 = assay: Growth inhibition of human SF268 cells after 24 hrs by MTT assay; format: functional; settings: SF-268, 24 h
MCF7 [9] = assay: Cell cycle arrest in human MCF7 cells assessed as accumulation at G2/M phase at 2 uM after 24 hrs using propidium iodide staining by flow cytometry; format: functional; outline: as §1
M14 = assay: Growth inhibition of human M14 cells after 24 hrs by MTT assay; format: functional; settings: M14, 24 h
OVCAR-5 = assay: Growth inhibition of human OVCAR5 cells after 24 hrs by MTT assay; format: functional; settings: OVCAR-5, 24 h
NCI-H322M = assay: Growth inhibition of human NCI-H322M cells after 24 hrs by MTT assay; format: functional

**Q.** What does the source list for `COc1cc2c(cc1OCCCOc1ccc(-c3cc4ccccc4c4ccccc34)cc1)N=C[C@@H]1CCCN1C2=O`?
**A.** GI50 (NCI-H460): 1040 nM; GI50 (HOP-62): 1000 nM; GI50 (ACHN): 1260 nM; inhibition (Nucleic Acid): 100%; GI50 (A498): 690 nM; GI50 (HCT-15): 1180 nM; GI50 (SF-539): 1760 nM; GI50 (HL-60(TB)): 170 nM; GI50 (SW-620): 510 nM; GI50 (U-251): 910 nM; GI50 (COLO 205): 1190 nM; GI50 (MDA-MB-231): 290 nM; GI50 [1]: 190 nM; GI50 (HT-29): 890 nM; GI50 (SK-OV-3): 1560 nM; Activity (MCF7 [2]): Dose-dependent effect; GI50 (DU-145): 400 nM; Activity (MCF7 [3]): 13.05%; GI50 (HOP-92): 360 nM; Activity (MCF7 [4]): 8.35%; GI50 (Malme-3M): 1590 nM; GI50 (SK-MEL-2): 40 nM; GI50 (SK-MEL-5): 1060 nM; Activity (MCF7 [5]): 68.99%; GI50 (IGROV-1): 120 nM; Activity (MCF7 [6]): Active; GI50 (CAKI-1): 400 nM; GI50 (UO-31): 160 nM; Activity (MCF7 [7]): 17.29%; Activity (MCF7 [8]): Active; GI50 (HCT-116): 250 nM; GI50 (MDA-MB-435): 240 nM; GI50 (NCI/ADR-RES): 1670 nM; GI50 (KM12): 780 nM; GI50 (K562): 270 nM; GI50 (786-0): 700 nM; GI50 (BT-549): 270 nM; GI50 (SF-268): 860 nM; Activity (MCF7 [9]): 10.7%; GI50 (M14): 570 nM; GI50 (OVCAR-5): 1200 nM; GI50 (NCI-H322M): 1590 nM
